Calls of active or inactive are those of the source. The rule behind the calls is not given here.
How the values were obtained:
[1] = target: Protein cereblon/Zinc finger protein Aiolos (Homo sapiens) (UniProt Q96SW2+Q9UKT9); assay: Protac activity at CRBN/IKZF3 in human MM1S cells assessed as IKZF3 degradation at 100 nM measured after 4 hrs by Western blot analysis; assay type: cell-based
How it was run: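 Time course in MM1S cells (1 × 10^6 cells per well, seeded overnight) under 100 nM degrader. Whole-cell RIPA lysates analysed by 7.5−12% SDS-PAGE and PVDF immunoblot. Primary antibody at 4 °C overnight, HRP secondary 1 h, ECL detection with densitometry.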

[2] = target: Cereblon/Ikaros (Homo sapiens) (UniProt Q96SW2+Q13422); assay: Protac activity at CRBN/IKZF1 in human MM1S cells assessed as IKZF1 degradation at 100 nM measured after 6 hrs in presence of HDAC6 inhibitor Next-A by Western blot analysis; assay type: cell-based
How it was run: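 MM1S cells seeded at 1 × 10^6 per well overnight. Pretreated 1 h with pomalidomide, Next-A, MLN 4924 or DMSO, then given 100 nM degrader or DMSO for 6 h. Lysed in RIPA with protease inhibitors, 10−40 μg protein run on SDS-PAGE and transferred to PVDF. Blots probed for IKZF1/IKZF3, detected by ECL and quantified by densitometry.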

[3] = target: Protein cereblon/Histone deacetylase 3 (Homo sapiens) (UniProt O15379+Q96SW2); assay: Protac activity at CRBN/HDAC3 in human MM1S cells assessed as HDAC3 degradation measured after 6 hrs by Western blot analysis; assay type: cell-based
[4] = target: T1, Protein deacetylase HDAC6 (Homo sapiens, UniProt Q9UBN7); assay: Inhibition of human N-terminal tagged human HDAC6 expressed in HEK293T/17 using Ac-Gly-Ala-[Ac-Lys]-AMC as substrate preincubated for 10 mins followed by substrate addition and measured after 15 mins by fluorescence assay
T1 sequence (Q9UBN7 whole entry): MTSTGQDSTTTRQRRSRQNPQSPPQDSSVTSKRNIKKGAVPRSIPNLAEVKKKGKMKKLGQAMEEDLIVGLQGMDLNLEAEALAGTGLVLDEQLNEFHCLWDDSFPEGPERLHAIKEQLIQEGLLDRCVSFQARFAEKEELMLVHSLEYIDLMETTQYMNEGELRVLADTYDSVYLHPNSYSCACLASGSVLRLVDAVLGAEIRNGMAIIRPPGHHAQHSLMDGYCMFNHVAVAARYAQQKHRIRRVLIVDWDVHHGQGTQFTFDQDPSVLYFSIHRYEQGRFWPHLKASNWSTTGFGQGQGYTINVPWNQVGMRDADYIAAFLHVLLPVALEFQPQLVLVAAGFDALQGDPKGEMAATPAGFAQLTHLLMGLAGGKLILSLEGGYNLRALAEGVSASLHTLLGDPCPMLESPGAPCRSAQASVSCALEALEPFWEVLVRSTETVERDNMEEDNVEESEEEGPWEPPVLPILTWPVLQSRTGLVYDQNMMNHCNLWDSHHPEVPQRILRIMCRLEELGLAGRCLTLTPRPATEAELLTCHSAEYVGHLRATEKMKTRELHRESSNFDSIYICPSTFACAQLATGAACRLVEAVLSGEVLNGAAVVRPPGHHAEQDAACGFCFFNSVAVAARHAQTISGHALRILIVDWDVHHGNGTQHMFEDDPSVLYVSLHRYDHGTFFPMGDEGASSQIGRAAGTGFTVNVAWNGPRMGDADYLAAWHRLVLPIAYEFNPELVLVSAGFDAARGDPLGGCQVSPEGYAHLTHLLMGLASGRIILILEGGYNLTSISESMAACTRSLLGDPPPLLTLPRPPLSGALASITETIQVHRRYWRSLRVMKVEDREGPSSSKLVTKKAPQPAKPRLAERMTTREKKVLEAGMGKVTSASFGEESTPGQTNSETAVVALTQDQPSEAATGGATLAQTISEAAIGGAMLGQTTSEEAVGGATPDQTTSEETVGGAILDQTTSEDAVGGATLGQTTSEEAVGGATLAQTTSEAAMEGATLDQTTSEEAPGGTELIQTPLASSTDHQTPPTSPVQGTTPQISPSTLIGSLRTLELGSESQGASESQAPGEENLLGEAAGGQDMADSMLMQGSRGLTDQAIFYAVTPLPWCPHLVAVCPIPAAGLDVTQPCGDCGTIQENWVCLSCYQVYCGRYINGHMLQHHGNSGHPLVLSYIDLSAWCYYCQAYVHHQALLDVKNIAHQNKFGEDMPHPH

Histone deacetylase 1 = Histone deacetylase 1 (Homo sapiens, UniProt Q13547); assay: Inhibition of human N-terminal tagged human HDAC1 expressed in HEK293T/17 using Ac-Gly-Ala-[Ac-Lys]-AMC as substrate preincubated for 10 mins followed by substrate addition and measured after 15 mins by fluorescence assay
[5] = target: Protein cereblon/Protein deacetylase HDAC6 (Homo sapiens, UniProt Q9UBN7+Q96SW2); assay: Protac activity at CRBN/HDAC6 in human MM1S cells assessed as HDAC6 degradation at 100 nM measured after 1 to 4 hrs by Western blot analysis; assay type: cell-based
Chain of Protein cereblon/Protein deacetylase HDAC6 (Q96SW2 whole entry, looked up, one chain of several): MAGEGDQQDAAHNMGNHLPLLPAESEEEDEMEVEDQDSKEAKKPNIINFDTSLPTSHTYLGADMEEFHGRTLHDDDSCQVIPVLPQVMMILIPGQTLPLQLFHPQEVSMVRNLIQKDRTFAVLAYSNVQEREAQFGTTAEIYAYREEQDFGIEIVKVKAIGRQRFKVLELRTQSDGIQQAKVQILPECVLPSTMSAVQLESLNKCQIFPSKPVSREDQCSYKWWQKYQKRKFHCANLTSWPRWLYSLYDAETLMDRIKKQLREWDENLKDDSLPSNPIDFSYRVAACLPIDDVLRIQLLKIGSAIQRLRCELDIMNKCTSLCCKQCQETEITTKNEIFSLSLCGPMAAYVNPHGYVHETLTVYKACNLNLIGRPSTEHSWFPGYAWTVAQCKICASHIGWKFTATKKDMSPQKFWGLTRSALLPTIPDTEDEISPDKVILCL

Chain of Protein cereblon/Zinc finger protein Aiolos (Homo sapiens) (Q96SW2 whole entry, looked up): as the sequence (Q96SW2 whole entry, looked up, one chain of several) above
Chain of Protein cereblon/Zinc finger protein Aiolos (Homo sapiens) (Q9UKT9 whole entry, looked up): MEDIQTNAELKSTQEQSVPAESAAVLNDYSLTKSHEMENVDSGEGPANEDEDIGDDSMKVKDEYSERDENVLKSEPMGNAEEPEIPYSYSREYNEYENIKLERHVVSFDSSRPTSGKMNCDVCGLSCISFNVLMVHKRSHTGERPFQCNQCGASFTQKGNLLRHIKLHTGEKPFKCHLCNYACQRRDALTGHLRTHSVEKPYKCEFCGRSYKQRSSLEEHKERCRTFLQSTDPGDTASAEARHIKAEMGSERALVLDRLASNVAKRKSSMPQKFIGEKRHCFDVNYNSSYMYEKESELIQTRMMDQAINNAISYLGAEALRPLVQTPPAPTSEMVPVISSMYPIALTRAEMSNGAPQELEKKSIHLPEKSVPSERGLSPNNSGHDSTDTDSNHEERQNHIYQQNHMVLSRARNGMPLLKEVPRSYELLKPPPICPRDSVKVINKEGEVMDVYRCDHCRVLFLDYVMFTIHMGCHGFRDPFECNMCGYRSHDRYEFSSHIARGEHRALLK
Chain of Protein cereblon/Histone deacetylase 3 (Homo sapiens) (O15379 whole entry, looked up): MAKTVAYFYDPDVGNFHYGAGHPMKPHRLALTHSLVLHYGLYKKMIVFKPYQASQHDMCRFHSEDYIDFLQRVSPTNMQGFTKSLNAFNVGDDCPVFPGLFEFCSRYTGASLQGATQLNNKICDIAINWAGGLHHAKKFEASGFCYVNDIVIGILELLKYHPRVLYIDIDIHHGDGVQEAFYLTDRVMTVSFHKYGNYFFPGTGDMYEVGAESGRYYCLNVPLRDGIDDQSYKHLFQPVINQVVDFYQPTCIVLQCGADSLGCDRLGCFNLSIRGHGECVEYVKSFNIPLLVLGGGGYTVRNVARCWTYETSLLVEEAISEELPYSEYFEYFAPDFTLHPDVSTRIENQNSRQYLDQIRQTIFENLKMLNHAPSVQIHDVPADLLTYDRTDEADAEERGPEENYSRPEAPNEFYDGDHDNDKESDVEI
Chain of Protein cereblon/Histone deacetylase 3 (Homo sapiens) (Q96SW2 whole entry, looked up): as the sequence (Q96SW2 whole entry, looked up, one chain of several) above
Chain of Histone deacetylase 1 (Q13547 whole entry): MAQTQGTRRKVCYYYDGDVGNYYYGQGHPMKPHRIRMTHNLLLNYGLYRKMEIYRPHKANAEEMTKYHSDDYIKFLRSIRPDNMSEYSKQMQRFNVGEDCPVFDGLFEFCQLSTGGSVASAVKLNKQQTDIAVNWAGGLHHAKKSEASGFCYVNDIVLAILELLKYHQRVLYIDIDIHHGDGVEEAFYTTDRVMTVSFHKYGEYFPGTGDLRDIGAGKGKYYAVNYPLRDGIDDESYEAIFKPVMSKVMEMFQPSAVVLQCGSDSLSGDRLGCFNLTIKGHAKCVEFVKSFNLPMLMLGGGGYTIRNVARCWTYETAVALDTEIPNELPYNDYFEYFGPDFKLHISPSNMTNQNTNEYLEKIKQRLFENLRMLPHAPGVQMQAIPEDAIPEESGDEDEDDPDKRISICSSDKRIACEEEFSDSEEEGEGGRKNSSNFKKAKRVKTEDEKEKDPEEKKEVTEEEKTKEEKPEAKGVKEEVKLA

SMILES: CCCCN(Cc1ccc(C(=O)NO)cc1)C(=O)Nc1ccc(OCCCCCn2cc(CNc3cccc4c3C(=O)N(C3CCC(=O)NC3=O)C4=O)nn2)cc1 (stereo unspecified)
- Activity [1]: Active
- Activity [2]: Active
- Activity [3]: inactive
- IC50 [4]: 8.7 nM
- IC50 (Histone deacetylase 1): 300 to 30000 nM
- Activity [5]: Dose-dependent effect

From ChEMBL document CHEMBL4311941, “Development of Multifunctional Histone Deacetylase 6 Degraders with Potent Antimyeloma Activity” (J Med Chem, 2019)
